Reference: ChEMBL document CHEMBL1127826, “Inhibitors of acyl-CoA:cholesterol acyltransferase (ACAT). 7. Development of a series of substituted N-phenyl-N'-[(1-phenylcyclopentyl)methyl]ureas with enhanced hypocholesterolemic activity” (J Med Chem, 1994)

species on record: Rattus norvegicus; assay: Percent change in total cholesterol in peanut oil (5.5%)-, cholic acid (0.3%)-, Cholesterol (1.5%)-fed rats after a single dose.; type: functional
Outline: (§1)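 Male Sprague-Dawley rats (200-225 g), n=5-7/group, given a single oral dose at 4 p.m. as a suspension in 1.5% CMC/0.2% Tween-20 in water (50 mg/kg); controls received vehicle alone. The rats then had free access to chow with peanut oil, cholesterol and cholic acid. At 8 a.m. next day they were bled by cardiac puncture under ether, and serum total cholesterol was measured as % change versus controls (unpaired two-tailed t-test).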

Row | Structure (SMILES) | Delta TC [%]
1 | CC(C)c1cccc(C(C)C)c1NC(=O)NCC1(c2cccc(N(C)C)c2)CCCC1 | -63
2 | CC(C)c1cccc(C(C)C)c1NC(=O)NCC1(c2ccc(NCCO)cc2)CCCC1 | -63
3 | COC(=O)c1cccc(C2(CNC(=O)Nc3c(C(C)C)cccc3C(C)C)CCCC2)c1 | -51
4 | CC(C)c1cccc(C(C)C)c1NC(=O)NCC1(c2cccc(C(=O)O)c2)CCCC1 | -40
5 | CC(C)c1cccc(C(C)C)c1NC(=O)NCC1(c2ccc(N)cc2)CCCC1 | -76

molecular target: T1, Acyl-CoA:cholesterol acyltransferase (Oryctolagus cuniculus, UniProt Q95214); assay: Tested for in vitro inhibition against Acyl coenzyme A:cholesterol acyltransferase of intestinal microsomes in cholesterol-fed rabbits; set-up: species or system Microsome
T1 sequence (Q95214 whole entry): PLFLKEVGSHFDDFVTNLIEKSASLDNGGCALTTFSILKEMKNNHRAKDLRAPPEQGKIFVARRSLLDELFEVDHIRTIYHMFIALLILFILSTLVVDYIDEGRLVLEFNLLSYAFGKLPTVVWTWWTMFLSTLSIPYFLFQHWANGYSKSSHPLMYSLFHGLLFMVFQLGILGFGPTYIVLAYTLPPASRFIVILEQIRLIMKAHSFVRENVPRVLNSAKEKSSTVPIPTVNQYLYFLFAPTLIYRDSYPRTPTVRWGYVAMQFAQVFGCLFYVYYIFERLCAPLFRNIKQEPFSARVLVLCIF
Outline: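 Microsomes were prepared from intestine of cholesterol-fed rabbits. ACAT activity was measured using [1-14C]oleoyl-CoA as substrate. Each determination was run in triplicate.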

Row | Structure (SMILES) | IC50 [nM]
6 | CC(C)c1cccc(C(C)C)c1NC(=O)NCC1(c2ccc(Cl)cc2)CCCC1 | 32
7 | Cc1ccc(C)c(C2(CNC(=O)Nc3c(C(C)C)cccc3C(C)C)CCCC2)c1 | 39
8 | Cc1cc(C)c(C2(CNC(=O)Nc3c(C(C)C)cccc3C(C)C)CCCC2)c(C)c1 | 56
9 | CC(C)c1cccc(C(C)C)c1NC(=O)NCC1(c2ccc(C(F)(F)F)cc2)CCCC1 | 66
10 | CC(C)c1cccc(C(C)C)c1NC(=O)NCC1(c2ccc(Br)cc2)CCCC1 | 29
11 | CC(C)c1cccc(C(C)C)c1NC(=O)NCC1(c2ccccc2C(F)(F)F)CCCC1 | 18
12 | Cc1ccc(C2(CNC(=O)Nc3c(C(C)C)cccc3C(C)C)CCCC2)c(C)c1 | 50
13 | CC(C)c1cccc(C(C)C)c1NC(=O)NCC1(c2cccc(N(C)C)c2)CCCC1 | 33
14 | COC(=O)c1cccc(C2(CNC(=O)Nc3c(C(C)C)cccc3C(C)C)CCCC2)c1 | 34
15 | CC(C)c1cccc(C(C)C)c1NC(=O)NCC1(c2cccc(C(=O)O)c2)CCCC1 | 620
16 | Cc1cccc(C2(CNC(=O)Nc3c(C(C)C)cccc3C(C)C)CCCC2)c1 | 15
17 | CC(C)c1cccc(C(C)C)c1NC(=O)NCC1(c2ccc(N)cc2)CCCC1 | 29

Further molecules by falling IC50, results first:

Row | IC50 [nM] | Structure (SMILES)
18 | 159 | CC(C)c1cccc(C(C)C)c1NC(=O)NCC1(c2ccc(CC(C)(C)C)cc2)CCCC1
19 | 131 | CC(C)c1cccc(C(C)C)c1NC(=O)NCC1(c2ccc([N+](=O)[O-])cc2)CCCC1
20 | 63 | CC(C)c1cccc(C(C)C)c1NC(=O)NCC1(c2ccc(C(C)(C)C)cc2)CCCC1
21 | 57 | CC(C)c1cccc(C(C)C)c1NC(=O)NCC1(c2cc(C(F)(F)F)cc(C(F)(F)F)c2)CCCC1
22 | 50 | CC(C)c1cccc(C(C)C)c1NC(=O)NCC1(c2ccc(N(C)C)cc2C(F)(F)F)CCCC1
23 | 48 | CC(C)c1ccc(C2(CNC(=O)Nc3c(C(C)C)cccc3C(C)C)CCCC2)cc1
24 | 27 | CC(C)c1cccc(C(C)C)c1NC(=O)NCC1(c2cccc(C(F)(F)F)c2)CCCC1
25 | 25 | Cc1ccc(C2(CNC(=O)Nc3c(C(C)C)cccc3C(C)C)CCCC2)cc1
26 | 25 | CC(C)c1cccc(C(C)C)c1NC(=O)NCC1(c2ccc(NCCO)cc2)CCCC1
27 | 23 | CC(C)c1cccc(C(C)C)c1NC(=O)NCC1(c2ccc(F)cc2)CCCC1
28 | 17 | Cc1ccccc1C1(CNC(=O)Nc2c(C(C)C)cccc2C(C)C)CCCC1

species on record: Rattus norvegicus; assay: Percent change in total cholesterol in peanut oil (5.5%) - cholic acid (0.3%) - Cholesterol (1.5%) fed rats after a single dose; type: functional; outline: as §1

Row | Structure (SMILES) | Delta TC [%]
29 | CC(C)c1cccc(C(C)C)c1NC(=O)NCC1(c2cccc(C(F)(F)F)c2)CCCC1 | -45
30 | CC(C)c1cccc(C(C)C)c1NC(=O)NCC1(c2ccc(Cl)cc2)CCCC1 | -64
31 | Cc1ccc(C)c(C2(CNC(=O)Nc3c(C(C)C)cccc3C(C)C)CCCC2)c1 | -48
32 | Cc1ccccc1C1(CNC(=O)Nc2c(C(C)C)cccc2C(C)C)CCCC1 | -73
33 | Cc1ccc(C2(CNC(=O)Nc3c(C(C)C)cccc3C(C)C)CCCC2)cc1 | -70
34 | Cc1cc(C)c(C2(CNC(=O)Nc3c(C(C)C)cccc3C(C)C)CCCC2)c(C)c1 | -24
35 | CC(C)c1cccc(C(C)C)c1NC(=O)NCC1(c2ccc(C(F)(F)F)cc2)CCCC1 | -39
36 | CC(C)c1cccc(C(C)C)c1NC(=O)NCC1(c2ccc(Br)cc2)CCCC1 | -59
37 | CC(C)c1cccc(C(C)C)c1NC(=O)NCC1(c2ccccc2C(F)(F)F)CCCC1 | -50
38 | Cc1ccc(C2(CNC(=O)Nc3c(C(C)C)cccc3C(C)C)CCCC2)c(C)c1 | -50
39 | CC(C)c1ccc(C2(CNC(=O)Nc3c(C(C)C)cccc3C(C)C)CCCC2)cc1 | -63
40 | CC(C)c1cccc(C(C)C)c1NC(=O)NCC1(c2ccc(C(C)(C)C)cc2)CCCC1 | -48
41 | CC(C)c1cccc(C(C)C)c1NC(=O)NCC1(c2ccc(CC(C)(C)C)cc2)CCCC1 | -53
42 | CC(C)c1cccc(C(C)C)c1NC(=O)NCC1(c2ccc(F)cc2)CCCC1 | -57
43 | CC(C)c1cccc(C(C)C)c1NC(=O)NCC1(c2cc(C(F)(F)F)cc(C(F)(F)F)c2)CCCC1 | -32
44 | Cc1cccc(C2(CNC(=O)Nc3c(C(C)C)cccc3C(C)C)CCCC2)c1 | -52
